These results are taken from ChEMBL document CHEMBL1124947, “Cationic antiprotozoal drugs. Trypanocidal activity of 2-(4'-formylphenyl)imidazo[1,2-a]pyridinium guanylhydrazones and related derivatives of quaternary heteroaromatic compounds” (J Med Chem, 1990).

Assay type in all cases: functional
Test [1] concerns Mus musculus. Briefly: Trypanocidal Activity at I.C.E. value 0.52 when administered subcutaneously. The method in brief:
(§1)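 Blood-stage T. rhodesiense infection came from a standard inoculum lethal to all untreated mice. Drug was given by subcutaneous injection to groups of five mice. Survival beyond 30 days counted as cure. […] Sub-curative doses scored 0, and data were normalized at each dose.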

The subject of test [2] is Mus musculus. Kind of test: Trypanocidal Activity at I.C.E. value 0.47 when administered subcutaneously. The method in brief: as §1
In test [3] the test system is Mus musculus. Briefly: Trypanocidal Activity at I.C.E. value 0.32 when administered subcutaneously. Put shortly: as §1
Test [4] deals with Mus musculus. Kind of test: Trypanocidal Activity at I.C.E. value 0.36 when administered subcutaneously.
The subject of test [5] is Trypanosoma brucei rhodesiense. Kind of test: In Vitro measurement of inhibition of leucine uptake in cell culture of Trypanosoma rhodesiense. Conditions: read-out: ID50 (the source's name). Put shortly:
(§2)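 Trypanosomes harvested from infected rats, cultured 3 h with several concentrations of drug, usually 0.1–100 µg/mL. Radiolabeled L-leucine uptake measured. ID50 is the concentration in µg/mL giving 50% inhibition of incorporation.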

The subject of test [6] is Trypanosoma brucei rhodesiense. Briefly: In Vitro measurement of inhibition of thymidine uptake in cell culture of Trypanosoma rhodesiense. To be noted: read-out: ID50 (the source's name). The method in brief: (§3)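 Parasites harvested from infected rats and incubated 3 h across a drug concentration series, usually 0.1–100 µg/mL. Incorporation of radiolabeled thymidine measured. ID50 is the concentration (µg/mL) producing 50% inhibition.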

The subject of test [7] is Mus musculus. Kind of test: Trypanocidal Activity at I.C.E. value 0.17 when administered subcutaneously.
For test [8], the system named is Mus musculus. Kind of test: Trypanocidal Activity at I.C.E. value 0.45 when administered subcutaneously. The method in brief:
as §1

Test [9] concerns Mus musculus. Briefly: Trypanocidal Activity at I.C.E. value 0.29 when administered subcutaneously. The method in brief:
as §1

For test [10], the system named is Mus musculus. Briefly: Trypanocidal Activity at I.C.E. value 0.57 when administered subcutaneously. Put shortly:
(§4)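 Mice, in groups of five per dose, were given a standard inoculum of blood-stage T. rhodesiense that is lethal to all untreated controls, then dosed subcutaneously. Usually 11 dose levels were used (2^n × 0.42 mg/kg).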

For test [11], the system named is Mus musculus. Briefly: Trypanocidal Activity at I.C.E. value 0.57 when administered perorally.
Test [12] has as its system Mus musculus. Briefly: Trypanocidal Activity at I.C.E. value 0.44 when administered subcutaneously. The method in brief: as §1
Test [13] deals with Mus musculus. Kind of test: Trypanocidal Activity at I.C.E. value 0.16 when administered subcutaneously.
Test [14] concerns Mus musculus. Briefly: Trypanocidal Activity at I.C.E. value 0.65 when administered subcutaneously. The method in brief:
as §4

In test [15] the test system is Mus musculus. Briefly: Trypanocidal Activity at I.C.E. value 0.38 when administered subcutaneously. Put shortly:
as §1

Test [16] concerns Mus musculus. Briefly: Trypanocidal Activity at I.C.E. value 0.34 when administered subcutaneously. The method in brief: as §1
The test system of test [17] is Trypanosoma brucei rhodesiense. Kind of test: In Vitro measurement of inhibition of Leucine uptake in cell culture of Trypanosoma rhodesiense. To be noted: read-out: ID50 (the source's name). The method in brief: as §2
Test [18] deals with Trypanosoma brucei rhodesiense. Kind of test: In Vitro measurement of inhibition of thymidine uptake in cell culture of Trypanosoma rhodesiense. Conditions: read-out: ID50 (the source's name). The method in brief:
as §3

Regarding `Br.CCNC(=N)N/N=C/c1ccc(OCc2cn3c(C)cccc3[n+]2C)cc1.[Br-]`, the CD50 with Mus musculus [1] was determined as 0.4 mg/kg. In the test with Mus musculus [2], `Br.Cc1c(-c2ccc(/C=N/NC(=N)N3CCCC3)cc2)[n+](C)c2ccccn12.[Br-]` showed a CD50 of 0.2 mg/kg. On to `Br.C/N=C(/NC)N/N=C/c1ccc(OCc2cn3c(C)cccc3[n+]2C)cc1.[Br-]`, for which the CD50 in the test with Mus musculus [3] came out at 3.3 mg/kg.

For the compound `Br.C=CC[n+]1c(-c2ccc(/C=N/NC(=N)N)cc2)cn2ccccc21.[Br-]`, the CD50 in the test on Mus musculus [4] amounted to 0.4 mg/kg.

In the case of `CC(=O)Nc1ccc(-c2cn3ccc4ccccc4c3[n+]2C)cc1.[Br-]`, the values for the IC50 in test [5] and in test [6] were 5.2 µg/mL and 3.2 µg/mL, respectively. In addition, the CD50 in the test with Mus musculus [7] was 212 mg/kg. In the test with Mus musculus [8], `Br.Cc1c(-c2ccc(/C=N/NC(=N)N)cc2)[n+](C)c2ccccn12.[Br-]` returned a CD50 of 0.2 mg/kg. Turning to `Br.C[n+]1c(-c2ccc(/C=N/NC(=N)N)cc2)c([N+](=O)[O-])n2ccccc21.[Br-]`, the CD50 with Mus musculus [9] came out at 3.3 mg/kg. The IC50 in [5] was 1.7 µg/mL; in test [6], 2.7 µg/mL. The compound `Br.COc1ccc2n(c1)cc(-c1ccc(/C=N/NC(=N)SC)cc1)[n+]2C.[Br-]` yielded a CD50 in the test on Mus musculus [2] of 13 mg/kg. `C[n+]1c(-c2ccc(/C=N/NC(=O)c3ccc(N)cc3)cc2)cn2ccccc21.Cc1ccc(S(=O)(=O)[O-])cc1` gave a CD50 in the test with Mus musculus [10] of 0.8 mg/kg.

`Cc1ccc(S(=O)(=O)N/N=C/c2ccc(-c3cn4ccccc4[n+]3C)cc2)cc1.[Br-]` had a CD50 in the test on Mus musculus [7] of 53 mg/kg.

As for `Br.Cn1c(COc2ccc(/C=N/NC3=NCCCN3)cc2)[n+](C)c2ccccc21.[Br-]`, the IC50 was more than 10 µg/mL in test [5] and 4.4 µg/mL in [6]. For the same compound, the CD50 came to 1.6 mg/kg in the test on Mus musculus [1] and 6.6 mg/kg in the test on Mus musculus [11].

In turn, `Cc1ccc(S(=O)(=O)[O-])cc1.Cc1cccc2n1cc(-c1ccc(COc3ccc(/C=N/NC(=O)c4ccc(N)cc4)cc3)cc1)[n+]2C` yielded a CD50 with Mus musculus [12] of 13 mg/kg. On to `Br.CCSc1ccc2n(c1)cc(-c1ccc(/C=N/NC(=N)SC)cc1)[n+]2C.[Br-]`, for which the CD50 in the test with Mus musculus [13] came out at 106 mg/kg. For the compound `C[n+]1c(-c2ccc(/C=N/NC(=N)N)cc2)cn2ccsc21.Cc1ccc(S(=O)(=O)O)cc1.Cc1ccc(S(=O)(=O)[O-])cc1`, the results for the IC50 in test [5] and in [6] were 1.3 µg/mL and 1.4 µg/mL, respectively. Besides, in the test on Mus musculus [14], the CD50 was found to be 0.4 mg/kg. `Br.C/N=C(/N/N=C/c1ccc(-c2cn3ccc(C)cc3[n+]2C)cc1)SC.[Br-]` yielded a CD50 in the test with Mus musculus [15] of 26 mg/kg.

With `C[n+]1c(-c2ccc(/C=N/NC(=N)NO)cc2)cn2ccsc21.Cc1ccc(S(=O)(=O)O)cc1.Cc1ccc(S(=O)(=O)[O-])cc1`, the IC50 in test [5] was 1.7 µg/mL; in test [6] it was 2 µg/mL. This compound also showed a CD50 in the test on Mus musculus [1] of 0.8 mg/kg.

With `Br.C[n+]1c(COc2ccc(/C=N/NC(=N)N)cc2)cn2ccccc21.[Br-]`, the values for the IC50 in test [5] and in test [6] were 0.9 µg/mL and 0.8 µg/mL, respectively. In the test with Mus musculus [2], this compound registered a CD50 of 0.1 mg/kg. For `Cc1ccc(S(=O)(=O)O)cc1.Cc1ccc(S(=O)(=O)[O-])cc1.Cc1cccc2n1cc(/C=N/NC(=N)NO)[n+]2C`, the CD50 in the test on Mus musculus [7] was 106 mg/kg. Compound `Br.C/N=C(\NC)N/N=C/c1ccc(OCc2n(C)c3ccccc3[n+]2C)cc1.[Br-]` yielded a CD50 with Mus musculus [16] of 3.3 mg/kg.

Consider `Br.C[n+]1c(-c2ccc(/C=N/NC(=N)NCCN3CCOCC3)cc2)cn2ccccc21.[Br-]`, for which the IC50 in test [17] was 11.7 µg/mL; in test [18], 2.3 µg/mL. In the test on Mus musculus [15], this compound came in with a CD50 of 0.8 mg/kg.

In turn, `Cc1ccc2n(c1)cc(-c1ccc(/C=N/Nc3cc(N)[nH]n3)cc1)[n+]2C.[Br-]` gave a CD50 with Mus musculus [9] of 26 mg/kg. In addition, the IC50 in test [5] and in [6] was more than 10 µg/mL each time. In the test on Mus musculus [9], `C[n+]1c(-c2ccc(/C=N/Nc3cc(N)[nH]n3)cc2)cn2ccccc21.[Br-]` registered a CD50 of 13 mg/kg. In the test on Mus musculus [9], `C[n+]1c(-c2ccc(C(=N)NO)cc2)cn2ccccc21.[Cl-]` returned a CD50 of 53 mg/kg. Turning to `Br.CC(Cc1ccncc1)NC(=N)N/N=C/c1ccc(-c2cn3ccccc3[n+]2C)cc1.[Br-]` (stereo not given), the CD50 in the test with Mus musculus [15] was 0.8 mg/kg. The compound `Cc1ccc2n(c1)cc(-c1ccc(C(=N)NO)cc1)[n+]2C.[Cl-]` registered a CD50 in the test with Mus musculus [13] of 106 mg/kg. `C[n+]1c(COc2ccc(/C=N/Nc3nc[nH]n3)cc2)cn2ccccc21.[Br-]`: the IC50 in test [5] is more than 10 µg/mL; in test [6], 0.5 µg/mL. `Br.CC(Cc1c[nH]cn1)NC(=N)N/N=C/c1ccc(-c2cn3ccccc3[n+]2C)cc1.[Br-]` (stereo not given) gave a CD50 in the test with Mus musculus [15] of 1.6 mg/kg.
